Data set [1] deals with Rattus norvegicus. As to the kind of experiment: Inhibition of intestinal iron uptake in po dosed acute weanling rat model of iron hyperabsorption assessed as decrease of serum iron level administered after 1 hr post iron challenge. It is filed as functional, organism-based. Put shortly: (§1)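 Anemic conscious rats ([…], serum iron <50 µg/dL); test article dosed po in 5% DMSO, 10% EtOH, 30% PEG400, 35% propylene glycol, 20% water; 1 h later oral challenge of 1 mg/kg Fe2+ as ferrous sulfate; serum iron measured 1 h after challenge; 8 animals per group, mean ± SEM; one-way ANOVA with Dunnett's test versus vehicle group.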

Data set [2] has as its system Rattus norvegicus. As to the kind of experiment: Toxicity in acute weanling rat model at 25 to 50 mg/kg, po. In kind it is organism-based. On the set-up: dose 25-50 mg/kg, route oral. The following applies: in vivo. Put shortly:
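Rats in the acute iron hyperabsorption study (anemic, conscious) dosed po at 25 or 50 mg/kg in 5% DMSO, 10% EtOH, 30% PEG400, 35% propylene glycol, 20% water; clinical observations recorded during the study.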

The target of data set [3] is T1, Natural resistance-associated macrophage protein 1 (Homo sapiens, UniProt P49279).
T1 sequence (P49279 whole entry): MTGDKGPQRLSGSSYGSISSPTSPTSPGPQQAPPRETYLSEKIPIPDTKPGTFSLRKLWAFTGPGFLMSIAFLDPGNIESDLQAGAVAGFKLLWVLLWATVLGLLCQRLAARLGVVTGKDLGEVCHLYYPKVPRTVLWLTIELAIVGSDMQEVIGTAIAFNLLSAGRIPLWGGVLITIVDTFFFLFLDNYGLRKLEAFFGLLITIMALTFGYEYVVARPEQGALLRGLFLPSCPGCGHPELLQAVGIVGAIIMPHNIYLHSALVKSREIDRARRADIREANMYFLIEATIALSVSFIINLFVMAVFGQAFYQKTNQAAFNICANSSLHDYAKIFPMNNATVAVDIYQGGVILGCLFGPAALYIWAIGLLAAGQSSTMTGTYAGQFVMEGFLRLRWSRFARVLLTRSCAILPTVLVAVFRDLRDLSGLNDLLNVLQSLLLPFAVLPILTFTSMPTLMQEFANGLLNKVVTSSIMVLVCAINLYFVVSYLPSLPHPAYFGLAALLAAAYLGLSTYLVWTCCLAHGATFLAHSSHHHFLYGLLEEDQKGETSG
As to the kind of experiment: Inhibition of NRAMP1 expressed in CHO cells. It is filed as cell-based.

The nature of data set [4]: Inhibition of human DMT1B-IRE expressed in CHO cells assessed as blockage of ferrous influx after 20 mins by calcein fluorescence quenching method. In kind it is cell-based. Put shortly: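 Calcein fluorescence quench assay for DMT1 (conditions detailed in supplementary data); IC50s are the average of at least two independent determinations.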
Data set [5] in a line: Apparent permeability across basolateral to apical side in human Caco2 cells. The following applies: Caco-2. It is filed as ADME, cell-based. Put shortly: (§2)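 Caco-2 cell monolayers; apparent permeability measured in both directions (apical→basolateral and basolateral→apical); […].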
For orientation: Caco-2 monolayers are a common model of the intestinal barrier.

The nature of data set [6]: Apparent permeability across apical to basolateral side in human Caco2 cells. It is filed as ADME, cell-based. The following applies: Caco-2. Put shortly: as §2
The subject of data set [7] is Rattus norvegicus. As to the kind of experiment: Inhibition of intestinal iron uptake in acute weanling rat model of iron hyperabsorption assessed as decrease of serum iron level at 50 mg/kg, po administered after 1 hr post iron challenge. It is filed as functional, organism-based. On the set-up: dose 50 mg/kg. The essentials: as §1
The test system of data set [8] is Rattus norvegicus. The experiment in a line: Inhibition of intestinal iron uptake in acute weanling rat model of iron hyperabsorption assessed as decrease of serum iron level at 25 mg/kg, po administered after 1 hr post iron challenge. On the set-up: dose 25 mg/kg. In kind it is functional, organism-based. Put shortly: as §1
For data set [9], the system named is Rattus norvegicus. As to the kind of experiment: Inhibition of intestinal iron uptake in acute weanling rat model of iron hyperabsorption assessed as decrease of serum iron level at 50 mg/kg, po administered after 1 hr post iron challenge relative to control. In kind it is functional. Put shortly:
as §1

The source made the active and inactive calls. The calls are words filed in the database; no cut-off is given here.

As to `Br.N=C(N)SCc1ccccc1Sc1ccccc1CSC(=N)N`, in the data set on Rattus norvegicus [1], the inhibition entry was “Dose-dependent effect”. For the same compound, the Activity result with Rattus norvegicus [2] was “Non-toxic”. In addition, the figures for the IC50 in data set [3] and in data set [4] were > 10000 nM and 180 nM, respectively. Besides, the Papp B→A (commonly how fast a substance crosses the layer from the basolateral side) in [5] worked out at 1.4 ×10⁻⁶ cm/s. Further, the Papp A→B (as a rule, the apparent permeability from the apical to the basolateral side of a cell layer) in data set [6] was determined as 0.1 ×10⁻⁶ cm/s. Besides, in the data set on Rattus norvegicus [7], the inhibition result was “Active”.
As for `Br.N=C(N)SCc1cc(F)ccc1Sc1ccc([N+](=O)[O-])cc1CSC(=N)N`, the inhibition entry in the data set on Rattus norvegicus [1] is “Dose-dependent effect”. For the same compound, the inhibition result with Rattus norvegicus [8] and in the data set with Rattus norvegicus [7] was “Active” throughout. In addition, the Activity entry in the data set with Rattus norvegicus [2] is reported as “Non-toxic”. Further, the results for the IC50 in [3] and in data set [4] were > 10000 nM and 80 nM, respectively. Moreover, the Papp B→A in [5] is 0.2 ×10⁻⁶ cm/s. The Papp A→B in data set [6] was determined as 0.1 ×10⁻⁶ cm/s.
As to `Br.N=C(N)SCc1ccccc1Oc1ccccc1CSC(=N)N`, in the data set on Rattus norvegicus [1], the inhibition result is “Dose-dependent effect”. For the same compound, the inhibition entry in the data set with Rattus norvegicus [8] and in the data set on Rattus norvegicus [7] was “Active” throughout. Moreover, in the data set on Rattus norvegicus [2], the Activity result was “Non-toxic”. Besides, the results for the IC50 in data set [3] and in data set [4] were > 10000 nM and 340 nM, respectively. The Papp B→A in data set [5] was determined as 0.2 ×10⁻⁶ cm/s. In addition, the Papp A→B in [6] worked out at 0.1 ×10⁻⁶ cm/s. The “fold change (FC)” value with Rattus norvegicus [9] stood at 8.
